# An excerpt weighted towards active compounds, which were near 1.8% of everything screened.
# FLuc inh counter: inhibits firefly luciferase, flagging false hits in luciferase inhibition screens | ATPLite firefly luciferase biochemical luminescence, 10 min | P08659 | inhibition, % at 10 µM | actives 1.5% (n = 200,000) | AID 1006;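 active means inhibition above about 50% when tested at 10 µM, limit read from the data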
# Target sequence (P08659 whole entry, looked up): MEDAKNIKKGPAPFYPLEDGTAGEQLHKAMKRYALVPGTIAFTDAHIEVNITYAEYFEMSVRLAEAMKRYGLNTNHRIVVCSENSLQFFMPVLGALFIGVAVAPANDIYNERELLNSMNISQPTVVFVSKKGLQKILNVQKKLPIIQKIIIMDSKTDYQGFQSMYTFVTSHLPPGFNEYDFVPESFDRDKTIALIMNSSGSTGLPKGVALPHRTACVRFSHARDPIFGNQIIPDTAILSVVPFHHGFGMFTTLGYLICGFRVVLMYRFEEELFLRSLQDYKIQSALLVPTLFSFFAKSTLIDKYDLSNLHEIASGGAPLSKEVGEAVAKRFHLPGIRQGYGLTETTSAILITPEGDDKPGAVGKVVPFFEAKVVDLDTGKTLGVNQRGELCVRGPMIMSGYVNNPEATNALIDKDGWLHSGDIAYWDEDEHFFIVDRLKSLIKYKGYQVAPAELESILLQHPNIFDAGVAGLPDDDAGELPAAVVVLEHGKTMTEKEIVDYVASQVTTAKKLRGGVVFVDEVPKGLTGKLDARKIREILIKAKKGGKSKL
# C8 TRAIL sens: caspase-8 TRAIL sensitization | AID 624354 | NB7+C8 cells + TRAIL, ATPlite viability luminescence | inhibition (viability loss, TRAIL sensitization), % at 10 µM | actives 1% (n = 360,000);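 active means compounds causing at least 50% loss of cell viability in the single-dose screen, relative to plate controls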
# hiPSC survival: enhancers of human iPSC single-cell survival. actives 0.044% (n = 360,000). AID 602274. survival enhancement, % at 20 µM. hiPSC single-cell survival, ATPlite luminescence; 100% = ROCK inhibitor wells, 0% = DMSO; in the data active means survival enhancement above about 18%;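 further: cells exposed to compounds for 16 hours before the ATP read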
# FLuc act counter: affects firefly luciferase, flagging false hits in luciferase stimulation screens; P08659; ATPlite luciferase biochemical, luminescence, 10 min; 0 = ATP-free wells, 1 = DMSO control; activation factor at 10 µM; 200,000 tested, under 10 active; AID 1027;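 active means luciferase activation factor, scaled between plate controls, of at least 2 with compound at 10 µM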
#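 Assay system: Luciferase/luciferin reagent mix; Medium: PBS as buffer for the ATP substrate; Dosing: test compounds dosed from 2 mM stocks in 100% DMSO; Times: 10 min, room temperature; Signal: luminescence from luciferase reaction; Read-out: luciferase activation; Controls: No-ATP low control, compound-free enzyme-plus-ATP high control.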
# PPC-1+TRAIL kill: kills PPC-1 cancer cells in the presence of TRAIL. PPC-1 cells + TRAIL, ATPLite viability luminescence. cell killing (% activity), % at 4 µM or 5 µM. actives 0.41% (n = 220,000). AID 1443;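 active means cell killing above 50% in the first pass at 4 µM, then a duplicate retest at 5 µM averaging 50% or more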;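 further: plate controls were cells with TRAIL plus DMSO for no effect and medium-only wells lacking cells for full effect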
# beta cell repl: inducers of beta-cell replication in MIN6 cells; proliferation, % at 10 µM; MIN6 cells proliferation, ATPlite luminescence, 48 h; cells starved in 0.2% serum; 100% = growth in 10% serum; actives 0.29% (n = 330,000);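 active means compounds whose signal lies at least 3.5 SD above the mean of all wells on their plate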;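 further: 0% = DMSO-treated cells in low-serum medium and 100% = 10% serum control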
# Numbers without * were called inactive; nt = no result given.
SMILES,FLuc inh counter,C8 TRAIL sens,hiPSC survival,FLuc act counter,PPC-1+TRAIL kill,beta cell repl
Cc1ccc2nsnc2c1NC(=O)c1sc2ccccc2c1Cl,-0.2,11.4,-0.2,1,7.4,0.0
Cc1cc(C(=O)COC(=O)C2=COCCO2)c(C)n1-c1ccccc1,nt,73.2*,-2.4,nt,nt,-6.5
COc1ccccc1NC(CC(=O)c1ccccc1)C(=O)OCC(=O)c1ccc(F)cc1 (centres undefined),-4.3,67.6*,2.2,1,-4.9,-6.5
Cc1cc(C(=O)O)ccc1-n1c(C)cc(/C=C(/C#N)C(=O)Nc2ccccc2)c1C,0.1,-9.4,0.1,1,8.7,-3.5
COc1cccc(COC(=O)C2CC(=O)N(Cc3ccccc3)C2)c1OC (centres undefined),nt,-9.5,-2.0,nt,nt,nt
c1ccc(CSc2ccc(-c3cccs3)nn2)cc1,65.8*,54.0*,-3.0,0.3,24.2,-3.9
CCCn1c(=O)c2c(nc3n2CCCN3CCc2ccccc2)n(C)c1=O,nt,7.5,0.3,nt,nt,1.1
COc1cc(/C=N/NC(=O)c2cc(-c3cccc(OC(C)C)c3)nc3ccccc23)ccc1O,nt,53.0*,-0.6,nt,nt,-3.1
Cc1c(C(=O)Nc2cccc([N+](=O)[O-])c2)csc1-c1ccccc1,18.8,57.2*,-3.3,0.8,11.7,-5.8
COc1cccc(C(C)NC(=O)C2CCCO2)c1 (centres undefined),nt,-11.4,-0.1,nt,nt,0.0
COc1ccc(S(=O)(=O)N2CCCCCC2)cc1NC(=O)CN1C(=O)NC(C)(c2ccccc2)C1=O (centres undefined),nt,3.9,-0.4,nt,nt,0.7
CCNC(=O)CC1C(=O)N(c2ccccc2)C(=O)N1CCOC (centres undefined),nt,-1.4,0.0,nt,nt,-0.9
CC(=O)Nc1ccc(NC2=C(Cl)C(=O)c3ccccc3C2=O)cc1,5.1,nt,nt,0.9,16.4,-5.3
CN(C)CCCN(C(=O)c1ccc(C(=O)c2ccccc2)cc1)c1nc2ccc(F)cc2s1,nt,48.6*,-0.5,nt,nt,-7.8
Cn1c(=O)c2cc(S(=O)(=O)Nc3cc(C(=O)O)cc(C(=O)O)c3)ccc2n(C)c1=O,-0.8,-5.8,-0.2,1,5.4,0.4
Cc1ccc(/C=N/NC(=O)c2cccc(NC(=O)c3ccccc3Cl)c2)o1,nt,8.7,-0.4,nt,nt,0.3
Cc1cc(=O)[nH]c(S/C=C/c2ccccc2)n1,77.3*,36.0,-1.6,0.2,35.2,-4.6
CC1(C)N=C(N)N=C(N)N1c1ccc(OCC(=O)N2CCOCC2)c(Cl)c1,nt,82.7*,-2.3,nt,nt,nt
CNc1nc(Cl)nc(NC(C)(C)C)n1,-3.9,7.2,17.3*,1,20.1,5.0
O=C1C2CCCN2C(=O)N1CCN1CCN(c2cccc(C(F)(F)F)c2)CC1 (centres undefined),nt,16.3,-0.1,nt,nt,nt
Cc1ccc(CS(=O)(=O)c2ncc(Cl)c(C(=O)Nc3nnc(C(C)C)s3)n2)cc1,nt,82.8*,-0.2,nt,nt,-7.9
Cc1cc(C)n(-c2nc(Nc3ccccc3C(F)(F)F)nc(-n3nc(C)cc3C)n2)n1,-6.7,57.2*,0.1,1.1,17.1,-4.1
N/C(=N\OC(=O)c1ccc(F)cc1)c1cccc([N+](=O)[O-])c1,nt,5.8,-0.3,nt,nt,-4.5
O=C(NC1=NCCS1)c1cc(-c2ccc(-c3ccccc3)cc2)nc2ccccc12,73.4*,65.1*,-1.7,0.3,45.4,-4.5
COC(=O)c1c(NC(=O)C(=O)NCC2CCCO2)sc2c1CC(C)(C)OC2 (centres undefined),nt,1.2,-0.3,nt,nt,-3.0
COc1cccc(-c2cc3nc(-c4ccccc4)cc(=O)n3[nH]2)c1,nt,41.0*,-1.0,nt,nt,-6.0
O=C(CNC(=O)c1ccccc1F)N/N=C/c1cc(Br)ccc1OC(=O)/C=C/c1ccco1,-3.3,53.0*,-0.5,1,28.2,-5.5
OC[C@H]1O[C@H](c2nc(-c3nc(-c4cccc(-n5cccc5)c4)no3)cs2)C[C@@H]1O,nt,21.0,0.3,nt,nt,nt
Cc1cc(=O)[nH]c(N2CCN(c3ccc(Cl)cc3)CC2)n1,nt,-4.5,0.0,nt,nt,nt
O=S(=O)(c1cnc(Cl)c(Cl)c1)N1CCc2ccccc21,nt,11.9,2.4,nt,79.9*,-5.7

# Screens as filed in PubChem BioAssay.
